These results are taken from PMC11757046 (Journal of medicinal chemistry, 2025).

Holding throughout (assay type): cell-based, human
Data set [1] relates to SH-SY5Y cells. The experiment in a line: Detoxification of external aldehyde IIa. Particulars: IIa 150 μM; relative to IIa only. Summed up: (§1)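 SH-SY5Y cells grown in DMEM/F12 with 10% FBS and seeded in 96-well plates for ~48 h at 37 °C, 5% CO2. They were pretreated with the test compound in fresh medium, washed twice, then exposed to the aldehyde in medium at 37 °C. Viability was read by SRB at 510 and 565 nm, background-subtracted. Fold change is % viable over aldehyde-only wells. Mean ± SD, n = 6, one-way ANOVA.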

In data set [2] the test system is SH-SY5Y cells. The experiment in a line: Detoxification of external aldehyde Ia. The following applies: then 20 μM Ia 24 h, relative to Ia only; for fold increase in cell viability against Ia: 1 mM detox agent 3 h. The essentials: as §1
Data set [3] has as its system SH-SY5Y cells. The experiment in a line: Intracellular reactive oxygen species assay. Particulars: for intracellular ROS level relative to untreated control: MPP+-inhibited cells, DCFDA fluorometric assay.
Data set [4] relates to SH-SY5Y cells. The experiment in a line: NAD+/NADH ratio assay. Particulars: MPP+-inhibited cells; negative control 68%.
The test system of data set [5] is SH-SY5Y cells. The experiment in a line: Protection of MPP+-inhibited cells. The following applies: then 1 mM MPP+ 24 h, relative to MPP+ only.
Data set [6] relates to SH-SY5Y cells. The experiment in a line: JC-10 mitochondrial membrane potential assay. Particulars: MPP+-inhibited cells.
The subject of data set [7] is SH-SY5Y cells. The experiment in a line: Aldehyde quantification assay in MPP+-treated cells.
Data set [8] can be described thus: Protection of MPP+-inhibited cells. Particulars: human.

`NCCC(=O)N[C@@H](Cc1cnc[nH]1)C(=O)O` [Car, carnosine]: the “fold improvement in cell viability against IIa” value (from here on “fold improvement”) in data set [1] is on record as “none of the conventional detox agents”. Further, in data set [2], the “fold increase in cell viability against Ia” value is 1.3 fold. In data set [3], the “intracellular ROS level relative to untreated control” value is on record as 7.5 ×. Moreover, in data set [4], the “intracellular NAD+ content (NAD+ %)” value is listed as “negligible effect”. For the same molecule, in data set [5] (1 mM detox agent 3 h), the “fold increase in cell viability against MPP+” value (from here on “fold increase … against MPP+”) is recorded as 1.2 fold.
For `CC(C)(O)c1nc2ccc(Cl)cc2cc1N` [Rep, reproxalap], the “fold improvement” value in data set [1] was “none of the conventional detox agents”. In addition, in data set [2] (50 μM detox agent 3 h), the “change in cell viability against Ia” value was “negligible change”. Further, the “intracellular ROS level relative to untreated control” value in data set [3] is 5.1 ×. Moreover, the “intracellular NAD+ content (NAD+ %)” value in data set [4] was 41%. The “fold increase … against MPP+” value in data set [5] (50 μM detox agent 3 h) came to 1.3 fold. Also, the “MMP, red/green fluorescence ratio (JC-10)” value in data set [6] amounted to 0.4.
Take `CCCCCC(O)C=CC=O` (centres unmarked) [Ia, 4-hydroxynon-2-enal]: the “ROS levels after treatment with the aldehyde” value in data set [3] (SH-SY5Y cells treated with Ia) was “significantly increased ROS levels”.
Turning to `N[C@@H](Cc1ccc(O)c(O)c1)C(=O)O` [L-Dopa, levodopa], in data set [1], the “fold improvement” value is on record as “none of the conventional detox agents”. Moreover, the “fold increase … against MPP+” value in data set [5] (50 μM detox agent 3 h) was 1.2 fold.
Turning to `O=C1O[C@H]([C@@H](O)CO)C(O)=C1O` [Asc, sodium ascorbate], the “fold improvement” value in data set [1] was “none of the conventional detox agents”. The “fold increase in cell viability against Ia” value in data set [2] was “negligible change”. Further, in data set [5] (1 mM detox agent 3 h), the “fold increase … against MPP+” value is on record as 1.1 fold.
What is called viability is a read-out of living cells in per cent, often relative to untreated cells. Low values mean more harm to the cells, high ones less harm to the cells. For `C[n+]1ccc(-c2ccccc2)cc1.[I-]` [MPP^+, 1-methyl-4-phenylpyridinium iodide], the “aldehyde concentration relative to untreated cells” value in data set [7] was “about 44 ×”. In data set [7] (Ir2mito used with HCOONa), the “aldehyde concentration in cells” value came out at 89 nmol/10^6 cells. The “intracellular ROS level relative to untreated control” value in data set [3] is 9.1 ×. For the same molecule, in data set [4], the “intracellular NAD+ content (NAD+ %)” value amounted to 27%. Besides, the viability at 24 h, 1 mM in data set [8] was 54%. The “MMP, red/green fluorescence ratio (JC-10)” value in data set [6] worked out at 0.2.
